Reference: ChEMBL document CHEMBL3875153, “Design and synthesis of isatin/triazole conjugates that induce apoptosis and inhibit migration of MGC-803 cells” (Eur J Med Chem, 2016)

Key:
[1] = Cytotoxicity against human SW780 cells assessed as growth inhibition after 72 hrs by CCK8 assay; assay type: functional, cell-based
Method in brief: (§1)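 Exponentially growing cells were trypsinized and seeded at 2 × 10^4 cells/mL (100 µL/well). After 24 h, medium was replaced with compound at 0.5–256 µM (twofold steps). Plates were incubated 72 h at 37 °C, 5% CO2, then with CCK-8 for 4 h. A450 was read. Three independent runs; IC50 given as mean and SD.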

[2] = Cytotoxicity against human HL-7702 cells assessed as growth inhibition after 72 hrs by CCK8 assay; assay type: toxicity, cell-based, L02; settings: for IC50 at 72 h: human, HL-7702 cells; method in brief: as §1
[3] = Cytotoxicity against human MGC803 cells assessed as growth inhibition after 72 hrs by CCK8 assay; assay type: functional, cell-based, MGC-803; method in brief: as §1
[4] = Cytotoxicity against human MCF7 cells assessed as growth inhibition after 72 hrs by CCK8 assay; assay type: functional, cell-based; method in brief: as §1
[5] = Cytotoxicity against human TE1 cells assessed as growth inhibition after 72 hrs by CCK8 assay; assay type: functional, cell-based, TE-1; method in brief: as §1
[6] = Cytotoxicity against human GES-1 cells assessed as growth inhibition after 72 hrs by CCK8 assay; assay type: toxicity, cell-based, GES1; settings: for IC50 at 72 h: human, GES-1 cells; method in brief: as §1
[7] = Homo sapiens, SW780, 72 h, read-out: IC50
[8] = Homo sapiens, MGC-803, 72 h, read-out: IC50
[9] = Homo sapiens, MCF7, 72 h, read-out: IC50
[10] = Homo sapiens, TE-1, 72 h, read-out: IC50

Row | SMILES | IC50 [1, 7] | IC50 at 72 h [2] | IC50 [3, 8] | IC50 [4, 9] | IC50 [5, 10] | IC50 at 72 h [6] | IC50 ([1]; sw780) | IC50 ([2]; l02) | IC50 ([3]; mgc-803) | IC50 ([4]; mcf7) | IC50 ([5]; te-1) | IC50 ([6]; ges1)
1 | O=C1C(=O)N(Cc2cn(CC(=O)N3CCCC3)nn2)c2c(Cl)ccc(Cl)c21 | 48.2 µM | > 128 µM | 14.8 µM | 62.4 µM | 51.6 µM | 88.7 µM | – | – | – | – | – | –
2 | O=C(Cn1cc(CN2C(=O)C(=O)c3c(Cl)ccc(Cl)c32)nn1)NC1CCCCC1 | 93.3 µM | 83.9 µM | 17.4 µM | 51.8 µM | 25.2 µM | 47.4 µM | – | – | – | – | – | –
3 | O=C1C(=O)N(Cc2cn(CC(=O)N3CCOCC3)nn2)c2c(Cl)ccc(Cl)c21 | 113 µM | > 128 µM | 51.7 µM | 146 µM | 119 µM | > 128 µM | – | – | – | – | – | –
4 | O=C1C(=O)N(Cc2cn(CC(=O)N3CCNCC3)nn2)c2c(Cl)ccc(Cl)c21 | – | – | – | – | – | – | Nd(Insoluble) | Nd(Insoluble) | Nd(Insoluble) | Nd(Insoluble) | Nd(Insoluble) | Nd(Insoluble)
5 | O=c1[nH]cc(F)c(=O)[nH]1 [FLUOROURACIL] | 6.99 µM | 12.8 µM | 10.6 µM | 13.2 µM | 17.3 µM | 13.8 µM | – | – | – | – | – | –
